Here are results for 3 molecules from ChEMBL document CHEMBL2401619, “Novel small molecule inhibitors targeting the "switch region" of bacterial RNAP: structure-based optimization of a virtual screening hit” (Eur J Med Chem, 2013).

≈ marks a conversion by molar mass, not a printed value.

The test system of assay [1] is Escherichia coli. As to the kind of experiment: Reduction of resistance frequencies in Escherichia coli expressing ToLC mutant at 2 x MIC after 16 hrs relative to rifampicin, myxopyronin. Format: functional. The method, boiled down:
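E. coli TolC cell count per mL set by plating dilutions on LB agar and counting colonies. […] Resistance frequency derived from the threshold inoculum at which growth (resistance) appeared.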

The subject of a further assay is Staphylococcus aureus. Briefly: Antibacterial activity against Staphylococcus aureus subsp. aureus Newman assessed as growth inhibiiton after 18 hrs. The class given is functional. The method, boiled down:
(§1)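 Broth dilution in LB, start OD600 0.03, compounds predissolved in DMSO (max 1% final), serial dilutions 0.02–100 µg/mL tested in duplicate. Incubation 18 h, 37 °C, 50 rpm (200 rpm for PAO1). OD read at start and after incubation. MIC is the lowest concentration with no detectable growth. Values are means of two independent runs, three if MIC <10 µg/mL.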

Assay [2] is described as follows: Antibacterial activity against Bacillus subtilis subsp. subtilis assessed as growth inhibiiton after 18 hrs. The class given is functional. The method, boiled down: as §1
In another assay the test system is Pseudomonas aeruginosa. As to the kind of experiment: Antibacterial activity against Pseudomonas aeruginosa PAO1 assessed as growth inhibiiton after 18 hrs. Format: functional. To be noted: PAO1, 18 h. The procedure, abridged:
as §1

The subject of assay [3] is Escherichia coli. Briefly: Antibacterial activity against Escherichia coli K-12 assessed as growth inhibiiton after 18 hrs. The class given is functional. The conditions noted are these: K-12, 18 h. The procedure, abridged: as §1
Assay [4] deals with Escherichia coli. Briefly: Antibacterial activity against Escherichia coli expressing ToLC mutant assessed as growth inhibiiton after 18 hrs. The class given is functional. The procedure, abridged:
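E. coli TolC (efflux-defective) in LB, start OD600 0.03, compounds predissolved in DMSO (max 1% final); serial dilutions, final 0.02–100 µg/mL, each concentration in duplicate. OD read at compound addition and after 18 h at 37 °C, 50 rpm. MIC = lowest concentration with no detectable growth; mean of two independent runs (three if MIC < 10 µg/mL).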

Assay [5] can be described thus: Inhibition of Escherichia coli RNAP assessed as incorporation of [5,6-3H]UTP preincubated for 10 mins followed by DNA template and ATP, CTP, GTP, UTP, [5,6-3H]UTP addition measured after 10 mins by scintillation counting analysis. The procedure, abridged:
(§2)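 Purchased E. coli RNAP holoenzyme (1 unit, 0.5 µg) with 40 mM Tris-HCl pH 7.5, 150 mM KCl, 10 mM MgCl2, 10 mM DTT, 0.1% CHAPS, RNase inhibitor and compound in 2% DMSO final, preincubated 10 min at 25 °C. Reaction started with religated pcDNA3.1 template (3500 ng), 400 µM ATP/CTP/GTP, 100 µM UTP and 60 nCi [3H]-UTP, then run 10 min at 37 °C. TCA-precipitated RNA counted by scintillation and compared with DMSO controls.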

Assay [6] has as its system Escherichia coli. As to the kind of experiment: Inhibition of Escherichia coli RNAP assessed as incorporation of [5,6-3H]UTP at 50 uM preincubated for 10 mins followed by DNA template and ATP, CTP, GTP, UTP, [5,6-3H]UTP addition measured after 10 mins by scintillation counting analysis relative to control. The procedure, abridged:
as §2

Assay [7] deals with Escherichia coli. As to the kind of experiment: Inhibition of RNAP in Escherichia coli expressing ToLC mutant assessed as reduction of RNA level at 100 uM after 40 mins by whole cell assay in presence of [3H]-uridine relative to control. The method, boiled down: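 E. coli TolC grown in LB. 3H-uridine (1 µCi/mL) added in log phase, 3 min before compound (100 µM, 0.5% DMSO). 300 µL culture harvested 40 min later and precipitated with 2 volumes of 10% TCA for 45 min at 4 °C. Precipitate collected on glass-fibre filters and radioactivity counted.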

As for `CCN(Cc1ccccc1)C(=O)Nc1cc(-c2cccc(Cl)c2)sc1C(=O)O`, the “fold change (FC)” value in the assay on Escherichia coli [1] was greater than 500. Further, the minimal inhibitory concentration (MIC) in the assay with Staphylococcus aureus was 21 µg/mL (≈ 50.6 µM); in [2], 12 µg/mL (≈ 28.9 µM); in the assay with Pseudomonas aeruginosa, greater than 100 µg/mL; with Escherichia coli [3] it was greater than 100 µg/mL; with Escherichia coli [4], 9 µg/mL (≈ 21.7 µM). The IC50 in [5] amounted to 72 µM. The negative-log IC50 (pIC50) in assay [5] came out at 4.14.

Turning to `CCOC(=O)c1c(NC(=O)Nc2ccccc2)sc2c1CCCCCC2` [UREIDOTHIOPHENE], the inhibition in the assay with Escherichia coli [6] was 2%.

As to `CCN(Cc1ccccc1)C(=O)Nc1cc(-c2ccc(Cl)c(Cl)c2)sc1C(=O)O`, the MIC in the assay on Staphylococcus aureus was 8 µg/mL (≈ 17.8 µM); in [2] it was 11 µg/mL (≈ 24.5 µM); in the assay on Pseudomonas aeruginosa it was greater than 25 µg/mL; in the assay with Escherichia coli [3], greater than 25 µg/mL; with Escherichia coli [4], 10 µg/mL (≈ 22.3 µM). Moreover, in the assay with Escherichia coli [7], the inhibition came to 60%. Moreover, in [5], the IC50 was found to be 22 µM. Besides, the negative logarithm of the IC50 (pIC50) in [5] was 4.66.

Broadly, the MIC is the lowest concentration found to suppress growth. One may read the IC50 as the concentration that inhibits the measured activity by half. Broadly, the pIC50 is the negative decadic logarithm of the IC50, by convention in mol/L. As usually defined, the inhibition is the drop in the measured response relative to a control, in per cent.
